Assay results taken from ChEMBL document CHEMBL1122109, “Monophenolic octahydrobenzo[f]quinolines: central dopamine- and serotonin-receptor stimulating activity” (1982).
Activity calls are given as the source filed them. No cut-off for these calls is given here.

Columns and labels:
Rattus norvegicus [1] = assay: ED50 value was measured as dose required to produce a half-maximal reduction of Serotonin (5-HTP) accumulation in striatum of reserpinized rat brain; I is Inactive at 11300 nmol/Kg; format: functional, organism-based
Rattus norvegicus [2] = assay: ED50 value was measured as dose required to produce a half-maximal reduction of Serotonin (5-HTP) accumulation in limbic area of reserpinized rat brain; I is Inactive at 11300 nmol/Kg; format: functional, organism-based
Rattus norvegicus [3] = assay: Percent reduction of hemispheres in cortex was measured in the brain of reserpinized rats; I is Inactive at 11300 nmol/Kg; format: functional, organism-based
Rattus norvegicus [4] = species: Rattus norvegicus; assay: Motor activity was measured in the reserpinized rats as counts/60 min.; format: functional
In short: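 Male Sprague-Dawley rats (200-300 g) received reserpine 10 mg/kg ip 6 h before testing and DL-α-methyl-p-tyrosine methyl ester HCl 250 mg/kg ip 1 h before. Test drug was given sc in the neck: trans derivatives at 1 mg/kg (3100 nmol/kg), cis at 10 mg/kg (31000 nmol/kg), n = 4. Rats were placed singly in motility meters immediately and activity recorded for 60 min; means ± SEM.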

Rattus norvegicus [5] = species: Rattus norvegicus; assay: ED50 value was measured as dose required to produce a half-maximal reduction of Dopa accumulation in the striatum of reserpinized rat brain.; format: functional
Rattus norvegicus [6] = species: Rattus norvegicus; assay: ED50 value was measured as dose required to produce a half-maximal reduction of Dopa accumulation in limbic area of reserpinized rat brain.; format: functional
Rattus norvegicus [7] = species: Rattus norvegicus; assay: Percent reduction of hemispheres in cortex was measured in the brain of reserpinized rats; I is Inactive, no significant effect at doses approximately 40 times the ED50 for Dopa accumulation; format: functional, organism-based
Rattus norvegicus [8] = species: Rattus norvegicus; assay: ED50 value was measured as dose required to produce a half-maximal reduction of Serotonin (5-HTP) accumulation in limbic area of reserpinized rat brain; I is Inactive, no significant effect at doses approximately 40 times the ED50 for Dopa accumulation; format: functional, organism-based
Rattus norvegicus [9] = species: Rattus norvegicus; assay: ED50 value was measured as dose required to produce a half-maximal reduction of Serotonin (5-HTP) accumulation in striatum of reserpinized rat brain; I is Inactive, no significant effect at doses approximately 40 times the ED50 for Dopa accumulation; format: functional, organism-based
Rattus norvegicus [10] = species: Rattus norvegicus; assay: Percent reduction of hemispheres in cortex was measured in the brain of reserpinized rats.*: No significant effect at doses approximately 40 times the ED50; format: functional
Rattus norvegicus [11] = species: Rattus norvegicus; assay: ED50 value was measured as dose required to produce a half-maximal reduction of Serotonin (5-HTP) accumulation in striatum of reserpinized rat brain; format: functional
Rattus norvegicus [12] = species: Rattus norvegicus; assay: ED50 value was measured as dose required to produce a half-maximal reduction of Serotonin (5-HTP) accumulation in limbic area of reserpinized rat brain; format: functional
Rattus norvegicus [13] = species: Rattus norvegicus; assay: ED50 value was measured as dose required to produce a half-maximal reduction of Dopa accumulation in the striatum of reserpinized rat brain; I is Inactive, no significant effect at doses approximately 10 times the ED50 for Dopa accumulation; format: functional, organism-based
Rattus norvegicus [14] = species: Rattus norvegicus; assay: ED50 value was measured as dose required to produce a half-maximal reduction of Dopa accumulation in limbic area of reserpinized rat brain; I is Inactive, no significant effect at doses approximately 10 times the ED50 for Dopa accumulation; format: functional, organism-based
Rattus norvegicus [15] = assay: ED50 value was measured as dose required to produce a half-maximal reduction of Dopa accumulation in limbic area of reserpinized rat brain; I is Inactive at 500 nmol/kg; format: functional, organism-based
Rattus norvegicus [16] = assay: ED50 value was measured as dose required to produce a half-maximal reduction of Dopa accumulation in the striatum of reserpinized rat brain; I is Inactive at 500 nmol/kg; format: functional, organism-based
Rattus norvegicus [17] = species: Rattus norvegicus; assay: ED50 for 5-HTP in cortex hemispheres was measured in the brain of reserpinized rats.
Rattus norvegicus [18] = species: Rattus norvegicus; assay: ED50 value was measured as dose required to produce a half-maximal reduction of Dopa accumulation in limbic area of reserpinized rat brain; I is Inactive, no significant effect at doses approximately 40 times the ED50 for Dopa accumulation; format: functional, organism-based
Rattus norvegicus [19] = species: Rattus norvegicus; assay: ED50 value was measured as dose required to produce a half-maximal reduction of Dopa accumulation in the striatum of reserpinized rat brain; I is Inactive, no significant effect at doses approximately 40 times the ED50 for Dopa accumulation; format: functional, organism-based
[20] = Rattus norvegicus, Striatum, read-out: ED50
[21] = Rattus norvegicus, Brain, read-out: ED50

Compound: CCCN1CCCC2c3cc(O)ccc3CCC21 (stereo in doubt; 8)
- ED50 (Rattus norvegicus [1]): inactive
- ED50 (Rattus norvegicus [2]): inactive
- Hemispheres reduction (Rattus norvegicus [3]): inactive

Compound: CCCN1CCCC2c3cc(O)ccc3CCC21 (stereo in doubt; 9) [listing 1 of 2 here]
- Motor activity (Rattus norvegicus [4]): 365
- ED50 (Rattus norvegicus [5]): 12 nM/kg
- ED50 (Rattus norvegicus [6]): 8 nM/kg

Compound: CCCN1CCCC2c3cc(O)ccc3CCC21 (stereo in doubt; 9) [listing 2 of 2 here]
- Hemispheres reduction (Rattus norvegicus [7]): inactive
- ED50 (Rattus norvegicus [8]): inactive
- ED50 (Rattus norvegicus [9]): inactive

Compound: CCCN1CCCC2c3c(O)cccc3CCC21 (stereo in doubt; 17) [listing 1 of 2 here]
- Hemispheres reduction (Rattus norvegicus [10]): 4500
- ED50 (Rattus norvegicus [11]): 3400 nM/kg
- ED50 (Rattus norvegicus [12]): 3400 nM/kg

Compound: CCCN1CCCC2c3c(O)cccc3CCC21 (stereo in doubt; 17) [listing 2 of 2 here]
- ED50 (Rattus norvegicus [13]): inactive
- ED50 (Rattus norvegicus [14]): inactive

Compound: CCCN1CCCC2c3c(O)cccc3CCC21 (stereo in doubt; 18) [listing 1 of 2 here]
- Hemispheres reduction (Rattus norvegicus [10]): 160
- ED50 (Rattus norvegicus [11]): 180 nM/kg
- ED50 (Rattus norvegicus [12]): 230 nM/kg

Compound: CCCN1CCCC2c3c(O)cccc3CCC21 (stereo in doubt; 18) [listing 2 of 2 here]
- ED50 (Rattus norvegicus [15]): inactive
- ED50 (Rattus norvegicus [16]): inactive

Compound: CCCN(CCC)C1CCc2c(O)cccc2C1 (centres undefined) [5-OH-DPAT]
- Hemispheres reduction (Rattus norvegicus [7]): inactive
- ED50 (Rattus norvegicus [8]): inactive
- ED50 (Rattus norvegicus [9]): inactive
- Motor activity (Rattus norvegicus [4]): 688
- ED50 (Rattus norvegicus [5]; [20]): 0.009 µmol/kg
- ED50 (Rattus norvegicus [6]; [21]): 0.011 µmol/kg

Compound: CCCN(CCC)C1CCc2cccc(O)c2C1 (centres undefined) [8-OH-DPAT]
- ED50 (Rattus norvegicus [17]): 68 nmol/kg
- ED50 (Rattus norvegicus [11]; [20]): 0.045 µmol/kg
- ED50 (Rattus norvegicus [18]): inactive
- ED50 (Rattus norvegicus [12]; [21]): 0.048 µmol/kg
- ED50 (Rattus norvegicus [19]): inactive

Compound: CN1CCc2cccc3c2[C@H]1Cc1ccc(O)c(O)c1-3 [APOMORPHINE]
- Hemispheres reduction (Rattus norvegicus [7]): inactive
- Motor activity (Rattus norvegicus [4]): 624
- ED50 (Rattus norvegicus [5]; [20]): 0.22 µmol/kg
- ED50 (Rattus norvegicus [6]; [21]): 0.19 µmol/kg
